Measurements from publication PMC5771863 (Anesthesiology, 2018).

Experiments:
Type in all cases: cell-based
[1] = target: wild-type α1β3γ2L GABAA receptors (Homo sapiens, UniProt P14867+P28472); conditions: […] ETO, 5 μM PRO, […] ALX (2 x EC50 tadpole LoRR)
[2] = target: α1T237Cβ3γ2L GABAA receptors (Homo sapiens, UniProt P14867+P28472, T264C); experiment: Substituted cysteine modification-protection; conditions: 10 μM ALX, 10 μM ETO
[3] = target: T1, α1β3L297Cγ2L GABAA receptors (Homo sapiens, UniProt P14867+P28472, L322C); experiment: Substituted cysteine modification-protection; conditions: pCMBS + maximal GABA
T1 sequence (P14867 28-456): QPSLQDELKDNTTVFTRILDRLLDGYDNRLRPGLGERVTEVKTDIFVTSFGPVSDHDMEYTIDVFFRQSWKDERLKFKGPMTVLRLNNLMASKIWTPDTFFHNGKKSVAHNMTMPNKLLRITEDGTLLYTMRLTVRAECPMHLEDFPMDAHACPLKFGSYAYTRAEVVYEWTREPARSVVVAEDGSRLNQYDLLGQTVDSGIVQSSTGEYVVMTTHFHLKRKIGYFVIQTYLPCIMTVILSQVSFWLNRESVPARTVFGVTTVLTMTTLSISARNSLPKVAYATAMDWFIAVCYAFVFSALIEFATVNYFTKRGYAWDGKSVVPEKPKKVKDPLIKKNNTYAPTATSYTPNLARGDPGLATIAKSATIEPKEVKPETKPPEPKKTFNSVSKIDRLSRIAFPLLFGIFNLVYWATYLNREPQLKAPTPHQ
T1 sequence (P28472 26-473 L322C): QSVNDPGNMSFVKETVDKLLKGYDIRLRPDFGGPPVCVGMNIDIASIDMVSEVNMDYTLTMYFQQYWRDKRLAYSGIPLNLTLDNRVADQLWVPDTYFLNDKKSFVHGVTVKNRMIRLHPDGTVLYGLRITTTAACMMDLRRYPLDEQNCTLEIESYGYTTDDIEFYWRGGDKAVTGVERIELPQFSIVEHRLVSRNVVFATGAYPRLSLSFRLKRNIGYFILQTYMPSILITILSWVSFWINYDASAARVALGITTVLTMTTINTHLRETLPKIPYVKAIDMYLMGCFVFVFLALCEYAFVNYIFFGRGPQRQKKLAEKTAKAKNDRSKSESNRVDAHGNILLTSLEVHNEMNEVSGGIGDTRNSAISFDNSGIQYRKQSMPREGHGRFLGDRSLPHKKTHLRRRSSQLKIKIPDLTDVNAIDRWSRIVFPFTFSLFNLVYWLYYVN
T1 sequence (P18507 40-475 partner): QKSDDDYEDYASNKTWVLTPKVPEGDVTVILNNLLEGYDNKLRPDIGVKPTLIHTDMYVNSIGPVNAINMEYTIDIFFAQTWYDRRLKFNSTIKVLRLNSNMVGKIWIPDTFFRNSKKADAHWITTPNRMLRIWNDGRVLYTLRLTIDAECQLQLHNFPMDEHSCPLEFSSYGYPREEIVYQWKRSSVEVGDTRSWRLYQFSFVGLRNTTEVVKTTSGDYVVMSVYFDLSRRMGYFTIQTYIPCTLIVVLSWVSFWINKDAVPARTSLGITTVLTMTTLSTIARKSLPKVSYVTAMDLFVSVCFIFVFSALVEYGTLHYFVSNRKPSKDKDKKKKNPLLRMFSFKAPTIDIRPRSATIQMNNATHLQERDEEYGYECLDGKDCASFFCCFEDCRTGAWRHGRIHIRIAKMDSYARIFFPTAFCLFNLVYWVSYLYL

[4] = target: T2, α1β3F301Cγ2L GABAA receptors (Homo sapiens, UniProt P14867+P28472, F326C); experiment: Substituted cysteine modification-protection; conditions: pCMBS + maximal GABA, 10 to 20 μM ALX, 10 to 20 μM ETO
[5] = target: GABAA receptors with α1Q242C mutation (Homo sapiens, UniProt P14867+P28472, Q269C); experiment: Receptor sensitivity to anesthetics; conditions: authors' unpublished data
[6] = target: T3, α1β3F293Cγ2L GABAA receptors (Homo sapiens, UniProt P14867+P28472, F318C); experiment: Substituted cysteine modification-protection; conditions: pCMBS + maximal GABA, initial concentrations, 10 μM ALX
T3 sequence (P14867 28-456): as the sequence (P14867 28-456) above
T3 sequence (P28472 26-473 F318C): as the sequence (P28472 26-473 L322C) above, with F293C, C297L counted along it
T3 sequence (P18507 40-475 partner): as the sequence (P18507 40-475 partner) above

[7] = target: β3 subunits with Y284C mutations co-expressed with α1 and γ2L (Homo sapiens, UniProt P14867+P28472, Y309C); experiment: GABA-activated currents, two-electrode voltage clamp in Xenopus oocytes; conditions: β3Y284C co-expressed with α1 and γ2L in Xenopus oocytes
Summary of the method: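 Human α1 and γ2L were co-expressed with mutant β3 from mRNA (1:1:5, ~50 ng per oocyte) over 48 to 72 hours at 17 °C in ND96. […] A current of ≥ 0.5 μA was required for further experiments.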

[8] = target: T3, α1β3F293Cγ2L GABAA receptors; conditions: control modification conditions
[9] = target: T4, α1β3V290Cγ2L GABAA receptors (Homo sapiens, UniProt P14867+P28472, V315C)
[10] = target: α1β3G287Cγ2L GABAA receptors (Homo sapiens, UniProt P14867+P28472, G312C); experiment: Functional effect of pCMBS exposure
[11] = target: α1β3M283Cγ2L GABAA receptors (Homo sapiens, UniProt P14867+P28472, M308C); experiment: Functional effect of pCMBS exposure
[12] = target: T2, α1β3F301Cγ2L GABAA receptors; experiment: Functional effect of pCMBS exposure
[13] = target: α1β3F289Cγ2L GABAA receptors (Homo sapiens, UniProt P14867+P28472, F314C); experiment: Functional effect of pCMBS exposure
[14] = target: α1β3E298Cγ2L GABAA receptors (Homo sapiens, UniProt P14867+P28472, E323C); experiment: Functional effect of pCMBS exposure
[15] = target: α1β3T266Cγ2L GABAA receptors (Homo sapiens, UniProt P14867+P28472, T291C); experiment: Functional effect of pCMBS exposure
[16] = target: T3, α1β3F293Cγ2L GABAA receptors; experiment: Functional effect of pCMBS exposure
[17] = target: α1β3γ2L GABAA receptors (wild-type) (Homo sapiens, UniProt P14867+P28472); experiment: Functional effect of pCMBS exposure
[18] = target: T1, α1β3L297Cγ2L GABAA receptors; experiment: Functional effect of pCMBS exposure
[19] = target: α1β3M286Cγ2L GABAA receptors (Homo sapiens, UniProt P14867+P28472, M311C); experiment: Functional effect of pCMBS exposure
[20] = target: T4, α1β3V290Cγ2L GABAA receptors; experiment: Functional effect of pCMBS exposure
[21] = target: α1β3T262Cγ2L GABAA receptors (Homo sapiens, UniProt P14867+P28472, T287C); experiment: Functional effect of pCMBS exposure
Sequence of α1β3T262Cγ2L GABAA receptors (P14867 28-456): as the sequence (P14867 28-456) above
Sequence of α1β3T262Cγ2L GABAA receptors (P28472 26-473 T287C): as the sequence (P28472 26-473 L322C) above, with T262C, C297L counted along it
Sequence of α1β3T262Cγ2L GABAA receptors (P18507 40-475 partner): as the sequence (P18507 40-475 partner) above

[22] = low concentrations of anesthetics

For `CCOC(=O)c1cncn1[C@H](C)c1ccccc1` [ETO, R-Etomidate], the “enhancement of gating of receptors activated with EC5 GABA” value [1] was “similarly enhance”, the “effect on pCMBS modification rates” value [2] was “inhibited modification” and the “effect on apparent rate of pCMBS modification” value (shortened to “effect on apparent rate”) ([3]; 50 μM ALX vs. 50 μM ETO) was “inhibition by ALX, but not ETO”. The “effect on apparent rate” value [3, 22] was “unaffected”, the “effect on apparent rate” value [4] was “unaffected” and the “receptor sensitivity to anesthetic” value [5] was “insensitivity to ALX, but not to ETO”. The “effect on apparent rate” value [6] was “accelerated”.
With `NCCCC(=O)O` [GABA, γ-Aminobutyric acid] the GABA-activated currents [7] was “No GABA-activated currents were detected” and the “fraction of receptors activated by maximal GABA” value [8] was “about 16%”.
In the case of `CC(C)c1cccc(C(C)C)c1O` [PRO, 2,6-diisopropylphenol], the “enhancement of gating of receptors activated with EC5 GABA” value [1] is reported as “similarly enhance”, the “effect on apparent rate” value [3, 22] is reported as “unaffected” and the “effect on apparent rate” value [6] is reported as “accelerated”.
In the case of `C=CCC1(c2cccc(C3(C(F)(F)F)N=N3)c2)C(=O)NC(=O)N(C)C1=O` (stereo not drawn) [mTFD-MPAB, R-allyl-m-trifluoromethyl-mephobarbital], the “effect on apparent rate” value [9] is reported as “unaffected”.
With `O=S(=O)([O-])c1cc[c]([Hg][Cl])cc1.[Na+]` [pCMBS, Para-chloromercuribenzenesulfonic acid sodium salt] the “Maximal Effect of pCMBS Modification (range): ↑ lo/hi GABA response” value (“Maximal Effect … ↑ lo/hi GABA response” for short) [10] was “↑ lo/hi GABA response (2.3 to 3.5-fold)”, the “Maximal Effect of pCMBS Modification (range)” value [11] was “No effect” and the “Maximal Effect … ↑ lo/hi GABA response” value [12] was “↑ lo/hi GABA response (3.8 to 4.9-fold)”. For the same molecule, the “Maximal Effect … ↑ lo/hi GABA response” value [13] was “↑ lo/hi GABA response (2.8 to 4.0-fold)”, the “Maximal Effect … ↑ lo/hi GABA response” value [14] was “↑ lo/hi GABA response (3.5 to 5.5-fold)” and the “Maximal Effect … ↑ lo/hi GABA response” value [15] was “↑ lo/hi GABA response (10 to 13-fold)”. The “Maximal Effect … ↑ lo/hi GABA response” value [16] was “↑ lo/hi GABA response (2.6 to 4.3-fold)”, the “Maximal Effect of pCMBS Modification (range)” value [17] was “No effect” and the “effect of pCMBS exposure on receptor function” value ([17]; pCMBS at 1 mM for 60 s) was “unaffected”. The “Maximal Effect … ↑ lo/hi GABA response” value [18] was “↑ lo/hi GABA response (5.5 to 7.2-fold)”, the “Maximal Effect … ↑ lo/hi GABA response” value [19] was “↑ lo/hi GABA response (5.8 to 7.8-fold)” and the “Maximal Effect … ↑ lo/hi GABA response” value [20] was “↑ lo/hi GABA response (2.3 to 3.1-fold)”. The “Maximal Effect of pCMBS Modification (range): Reduce max current” value [21] was “Reduce max current (95–99%)” and the “effect of pCMBS exposure on activation by GABA” value ([21]; low and high GABA) was “similarly reduced activation by both low and high GABA”.
